Active and inactive are the calls of the source. No cut-off for these calls is given here. Numbered stars: 1 amine (or outer) side, 2 acyl side, 3 side chain; on linkers, the order of the positions; unused ones are H or OH. Bridge positions count the residues as written; N and C are the ends. Square brackets hold non-standard residues; d marks the D form. Peptide text beside a SMILES is read from it. I, II: the chains in the order shown. Phe(4-guanidino) = N=C(N)Nc1ccc(C[C@H](N)C(=O)O)cc1; X1 = O=C(C(=O)[*:2])[C@H](Cc1ccc(O)cc1)N[*:1]; NMeL = CN[C@@H](CC(C)C)C(=O)O; Pen = CC(C)(S)[C@H](N)C(=O)O; Suc = O=C(CCC(=O)[*:2])[*:1]; Sar = CNCC(=O)O
What was measured:
[1] = target: T1, IgG receptor FcRn large subunit p51 (Homo sapiens, UniProt P55899); experiment: Ratio of RF-Pen-TG-4GuPhe-G-Sar-NMeLeu-YPC IC50 to compound IC50 for soluble human FcRn
[2] = test system: Mus musculus; experiment: Increase in human IgG catabolism in endogenous FcRn/beta2m gene knockout TG32B transgenic mouse harboring human FcRn at 1 mg/kg, iv QD for 4 consecutive days measured after 24 hrs by ELISA; type: functional, organism-based; set-up: dose 1 mg/kg
Summary of the method: (§1)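 TG32B mice (muFcRn−/−, muβ2m−/−, huFcRn+/+, huβ2m+/+), 4 per group, got 500 mg/kg hIgG (pooled subtypes) iv at 0 h. Peptide or vehicle (20 mM sodium acetate, pH 5) was given iv at 24, 48, 72 and 96 h. Blood was taken before each injection and at 30, 120 and 168 h. Serum hIgG was measured by ELISA: goat anti-hIgG(Fab) capture, goat anti-hIgG(Fc)-HRP detection.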

[3] = target: T1, IgG receptor FcRn large subunit p51; experiment: Ratio of RF-Pen-TGHF-valerolactam-NMeLeu-YPC IC50 to compound IC50 for soluble human FcRn
[4] = test system: Mus musculus; experiment: Increase in human IgG catabolism in iv dosed endogenous FcRn/beta2m gene knockout TG32B transgenic mouse harboring human FcRn administered QD for 4 consecutive days measured after 24 hrs by ELISA; type: functional, organism-based; summary of the method: as §1
[5] = target: T1, IgG receptor FcRn large subunit p51; experiment: Inhibition of IgG binding to soluble human FcRn after 2 hrs by competition ELISA
[6] = target: T1, IgG receptor FcRn large subunit p51; experiment: Ratio of RF-Pen-NMeAla-GHF-X-NMeLeu-YPC IC50 to compound IC50 for soluble human FcRn

T1 sequence (P55899 whole entry): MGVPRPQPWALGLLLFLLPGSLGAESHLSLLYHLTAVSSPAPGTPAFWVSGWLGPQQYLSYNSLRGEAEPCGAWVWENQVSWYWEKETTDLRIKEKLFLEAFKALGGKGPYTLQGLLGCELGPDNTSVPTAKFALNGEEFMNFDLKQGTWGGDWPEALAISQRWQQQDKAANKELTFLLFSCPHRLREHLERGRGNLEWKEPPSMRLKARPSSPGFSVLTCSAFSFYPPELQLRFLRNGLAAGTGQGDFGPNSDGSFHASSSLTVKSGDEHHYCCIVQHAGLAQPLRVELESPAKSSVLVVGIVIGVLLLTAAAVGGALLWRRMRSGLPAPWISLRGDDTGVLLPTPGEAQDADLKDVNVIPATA

Ratio IC50 [1] | Ratio IC50 [3] | IC50 [5] | Ratio IC50 [6] | SMILES | Activity [2] | Activity [4]
50 |  |  |  | CC(C)C[C@H]1C(=O)N[C@@H](Cc2ccc(O)cc2)C(=O)C(=O)N2CCC[C@H]2C(=O)N[C@H](C(N)=O)CSSC(C)(C)[C@H](NC(=O)[C@H](Cc2ccccc2)NC(=O)[C@H](CCCNC(=N)N)NC(=O)CCC(=O)N[C@@H](CCCNC(=N)N)C(=O)N[C@@H](Cc2ccccc2)C(=O)N[C@@H]2C(=O)N[C@@H]([C@@H](C)O)C(=O)NCC(=O)N[C@@H](Cc3ccc(NC(=N)N)cc3)C(=O)NCC(=O)N(C)CC(=O)N(C)[C@@H](CC(C)C)C(=O)N[C@@H](Cc3ccc(O)cc3)C(=O)C(=O)N3CCC[C@H]3C(=O)N[C@H](C(N)=O)CSSC2(C)C)C(=O)N[C@@H]([C@@H](C)O)C(=O)NCC(=O)N[C@@H](Cc2ccc(NC(=N)N)cc2)C(=O)NCC(=O)N(C)CC(=O)N1C (I: RF[Pen]TG[Phe(4-guanidino)]G[Sar][NMeL][X1]PC-NH2 / II: RF[Pen]TG[Phe(4-guanidino)]G[Sar][NMeL][X1]PC-NH2; disulfide I:3-I:12, II:3-II:12; linker I:N-II:N via Suc) | Active | 
 | 110 |  |  | CC(C)C[C@H]1C(=O)N[C@@H](Cc2ccc(O)cc2)C(=O)C(=O)N2CCC[C@H]2C(=O)N[C@H](C(N)=O)CSSC(C)(C)[C@H](NC(=O)[C@H](Cc2ccccc2)NC(=O)[C@H](CCCNC(=N)N)NC(=O)CCC(=O)NCCN(C)CC(=O)N[C@@H](CCCNC(=N)N)C(=O)N[C@@H](Cc2ccccc2)C(=O)N[C@@H]2C(=O)N[C@@H]([C@@H](C)O)C(=O)NCC(=O)N[C@@H](Cc3c[nH]cn3)C(=O)N[C@@H](Cc3ccccc3)C(=O)N[C@H]3CCCN(CC(=O)N(C)[C@@H](CC(C)C)C(=O)N[C@@H](Cc4ccc(O)cc4)C(=O)C(=O)N4CCC[C@H]4C(=O)N[C@H](C(N)=O)CSSC2(C)C)C3=O)C(=O)N[C@@H]([C@@H](C)O)C(=O)NCC(=O)N[C@@H](Cc2c[nH]cn2)C(=O)N[C@@H](Cc2ccccc2)C(=O)N[C@H]2CCCN(CC(=O)N1C)C2=O |  | Active
 |  | 18 nM | 61 | CC(C)C[C@H]1C(=O)N[C@@H](Cc2ccc(O)cc2)C(=O)C(=O)N2CCC[C@H]2C(=O)N[C@H](C(N)=O)CSSC(C)(C)[C@H](NC(=O)[C@H](Cc2ccccc2)NC(=O)[C@H](CCCNC(=N)N)NC(=O)CCC(=O)NCCN(C)CC(=O)N[C@@H](CCCNC(=N)N)C(=O)N[C@@H](Cc2ccccc2)C(=O)N[C@@H]2C(=O)N(C)[C@@H](C)C(=O)NCC(=O)N[C@@H](Cc3c[nH]cn3)C(=O)N[C@@H](Cc3ccccc3)C(=O)N[C@H]3CCCN(CC(=O)N(C)[C@@H](CC(C)C)C(=O)N[C@@H](Cc4ccc(O)cc4)C(=O)C(=O)N4CCC[C@H]4C(=O)N[C@H](C(N)=O)CSSC2(C)C)C3=O)C(=O)N(C)[C@@H](C)C(=O)NCC(=O)N[C@@H](Cc2c[nH]cn2)C(=O)N[C@@H](Cc2ccccc2)C(=O)N[C@H]2CCCN(CC(=O)N1C)C2=O | Active | 
